pKd: −log10 of the molar value. Values belong to the compound of their own block, whether it stands above or below them.
Tests used:
Homo sapiens = organism: Homo sapiens; assay: Selectivity ratio of Kd(app) for amyloid beta (1 to 42) (unknown origin) aggregates to Kd(app) for recombinant human tau (441 amino acid residues) aggregates
How it was run: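 Human 441-aa tau, expressed in E. coli, was aggregated at 1 mg/mL (MES pH 6.8, 0.1 mg/mL heparin, 37 °C, 3 days, shaking). Aβ1–42 was aggregated at 0.25 mg/mL (PBS pH 7.4, 37 °C, 42 h). Aggregates were incubated 30 min at room temperature with ligand, and fluorescence read at ex 440 nm, em 510 nm (tau) or 480 nm (Aβ). Apparent Kd came from saturation curves over six independent experiments, and the ratio is Kd(Aβ)/Kd(tau).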

[1] = molecular target: Amyloid-beta precursor protein (Homo sapiens, UniProt P05067); assay: Binding affinity to amyloid beta (1 to 42) (unknown origin) aggregates assessed as apparent dissociation constant after 30 mins by fluorescence spectroscopic analysis; conditions: read-out: Kd(app)
Sequence of Amyloid-beta precursor protein (P05067 whole entry): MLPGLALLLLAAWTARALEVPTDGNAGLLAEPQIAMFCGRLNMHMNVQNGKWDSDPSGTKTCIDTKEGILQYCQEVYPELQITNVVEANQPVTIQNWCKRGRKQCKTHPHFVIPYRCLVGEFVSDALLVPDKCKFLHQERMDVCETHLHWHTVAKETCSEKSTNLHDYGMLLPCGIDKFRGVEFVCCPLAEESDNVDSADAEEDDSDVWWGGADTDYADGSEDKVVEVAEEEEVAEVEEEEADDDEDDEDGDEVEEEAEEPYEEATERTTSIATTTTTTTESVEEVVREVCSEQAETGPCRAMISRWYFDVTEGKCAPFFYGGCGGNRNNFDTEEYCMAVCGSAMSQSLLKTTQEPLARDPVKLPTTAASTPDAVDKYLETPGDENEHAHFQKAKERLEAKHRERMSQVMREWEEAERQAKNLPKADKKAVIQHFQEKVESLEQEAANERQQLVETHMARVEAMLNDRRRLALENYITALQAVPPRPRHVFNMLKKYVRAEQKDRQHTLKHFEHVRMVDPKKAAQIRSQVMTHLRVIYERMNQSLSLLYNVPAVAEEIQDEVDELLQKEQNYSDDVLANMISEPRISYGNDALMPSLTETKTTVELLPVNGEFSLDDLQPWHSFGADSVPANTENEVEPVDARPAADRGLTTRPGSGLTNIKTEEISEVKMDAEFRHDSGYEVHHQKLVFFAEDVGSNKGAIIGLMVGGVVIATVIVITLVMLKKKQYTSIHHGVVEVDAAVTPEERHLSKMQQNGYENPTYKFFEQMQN
How it was run: (§1)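 Tau: human 441-aa tau expressed in E. coli, aggregated at 1 mg/mL in MES buffer pH 6.8 with 0.1 mg/mL heparin, 37 °C for 3 days with shaking. Abeta1-42 aggregated at 0.25 mg/mL in PBS pH 7.4, 37 °C for 42 h with shaking. Aggregates at final 10 µg/mL were incubated with ligand (final 0.02–10 µM) for 30 min at room temperature. Apparent Kd was taken from fluorescence saturation curves at ex 440 nm, em 510 nm (tau) or em 480 nm (Abeta). Mean ± SEM of six independent experiments.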

[2] = molecular target: Microtubule-associated protein tau (Homo sapiens, UniProt P10636); assay: Binding affinity to recombinant human tau (441 amino acid residues) aggregates expressed in Escherichia coli assessed as apparent dissociation constant after 30 mins by fluorescence spectroscopic analysis; conditions: read-out: Kd(app); how it was run: as §1
Sequence of Microtubule-associated protein tau (P10636 whole entry): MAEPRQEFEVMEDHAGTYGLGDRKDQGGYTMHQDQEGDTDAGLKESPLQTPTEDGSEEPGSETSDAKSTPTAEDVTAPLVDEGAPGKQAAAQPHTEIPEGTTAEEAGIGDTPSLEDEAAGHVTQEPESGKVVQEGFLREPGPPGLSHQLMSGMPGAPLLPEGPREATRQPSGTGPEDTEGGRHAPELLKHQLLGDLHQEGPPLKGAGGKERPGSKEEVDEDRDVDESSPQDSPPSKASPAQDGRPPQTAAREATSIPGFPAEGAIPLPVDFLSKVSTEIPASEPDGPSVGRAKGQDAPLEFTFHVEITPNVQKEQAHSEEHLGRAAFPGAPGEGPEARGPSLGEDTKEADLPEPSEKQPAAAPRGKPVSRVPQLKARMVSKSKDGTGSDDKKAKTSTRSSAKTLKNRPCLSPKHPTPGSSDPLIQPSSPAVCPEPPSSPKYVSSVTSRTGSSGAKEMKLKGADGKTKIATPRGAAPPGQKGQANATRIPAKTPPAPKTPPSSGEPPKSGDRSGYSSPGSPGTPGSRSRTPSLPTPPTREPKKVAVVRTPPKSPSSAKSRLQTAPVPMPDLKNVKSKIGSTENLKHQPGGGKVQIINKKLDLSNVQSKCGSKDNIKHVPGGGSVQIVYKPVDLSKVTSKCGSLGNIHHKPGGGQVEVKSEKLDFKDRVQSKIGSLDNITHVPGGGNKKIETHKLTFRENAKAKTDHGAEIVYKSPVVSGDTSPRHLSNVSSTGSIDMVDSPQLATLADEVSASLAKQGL

Intestine [3] = assay: Biodistribution in ddY mouse intestine at 13.2 to 20.6 kBq, iv measured at 60 mins by gamma counting analysis; type: ADME, organism-based; conditions: in vivo, 1 h
How it was run: (§2)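 Male ddY mice, 5 weeks old, received the 125I-labelled tracer (13.2–20.6 kBq) intravenously in the tail vein, in 100 µL saline containing ethanol. Animals were sacrificed at 2, 10, 30 and 60 min. Tissue radioactivity is expressed as %ID/g, mean (SD) of 5 animals.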

Spleen [4] = assay: Biodistribution in ddY mouse spleen at 13.2 to 20.6 kBq, iv measured at 60 mins by gamma counting analysis; type: ADME, organism-based; conditions: in vivo, 1 h; how it was run: as §2
Pancreas [5] = assay: Biodistribution in ddY mouse pancreas at 13.2 to 20.6 kBq, iv measured at 60 mins by gamma counting analysis; type: ADME, organism-based; conditions: in vivo, 1 h; how it was run: as §2
Heart [6] = assay: Biodistribution in ddY mouse heart at 13.2 to 20.6 kBq, iv measured at 60 mins by gamma counting analysis; type: ADME, organism-based; conditions: in vivo, 1 h; how it was run: as §2
Lung [7] = assay: Biodistribution in ddY mouse lung at 13.2 to 20.6 kBq, iv measured at 60 mins by gamma counting analysis; type: ADME, organism-based; conditions: in vivo, 1 h; how it was run: as §2
Stomach [8] = assay: Biodistribution in ddY mouse stomach at 13.2 to 20.6 kBq, iv measured per organ at 60 mins by gamma counting analysis; type: ADME, organism-based; conditions: in vivo, 1 h
How it was run: (§3)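 Male ddY mice, 5 weeks old, were injected in the tail vein with the 125I tracer (13.2–20.6 kBq) in 100 µL saline containing ethanol. Sacrifice at 2, 10, 30 and 60 min. Stomach radioactivity is expressed as %ID per whole organ, mean (SD) of 5 animals.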

Brain [9] = assay: Biodistribution in ddY mouse brain at 13.2 to 20.6 kBq, iv measured at 60 mins by gamma counting analysis; type: ADME, organism-based; conditions: in vivo, 1 h; how it was run: as §2
Blood [10] = assay: Biodistribution in ddY mouse blood at 13.2 to 20.6 kBq, iv measured at 60 mins by gamma counting analysis; type: ADME, organism-based; conditions: in vivo, 1 h; how it was run: as §2
Liver [11] = assay: Biodistribution in ddY mouse liver at 13.2 to 20.6 kBq, iv measured at 10 mins by gamma counting analysis; type: ADME, organism-based; conditions: in vivo; how it was run: as §2
Kidney [12] = assay: Biodistribution in ddY mouse kidney at 13.2 to 20.6 kBq, iv measured at 10 mins by gamma counting analysis; type: ADME, organism-based; conditions: in vivo; how it was run: as §2
Intestine [13] = assay: Biodistribution in ddY mouse intestine at 13.2 to 20.6 kBq, iv measured at 10 mins by gamma counting analysis; type: ADME, organism-based; conditions: in vivo; how it was run: as §2
Spleen [14] = assay: Biodistribution in ddY mouse spleen at 13.2 to 20.6 kBq, iv measured at 10 mins by gamma counting analysis; type: ADME, organism-based; conditions: in vivo; how it was run: as §2
Pancreas [15] = assay: Biodistribution in ddY mouse pancreas at 13.2 to 20.6 kBq, iv measured at 10 mins by gamma counting analysis; type: ADME, organism-based; conditions: in vivo; how it was run: as §2
Heart [16] = assay: Biodistribution in ddY mouse heart at 13.2 to 20.6 kBq, iv measured at 10 mins by gamma counting analysis; type: ADME, organism-based; conditions: in vivo; how it was run: as §2
Lung [17] = assay: Biodistribution in ddY mouse lung at 13.2 to 20.6 kBq, iv measured at 10 mins by gamma counting analysis; type: ADME, organism-based; conditions: in vivo; how it was run: as §2
Stomach [18] = assay: Biodistribution in ddY mouse stomach at 13.2 to 20.6 kBq, iv measured per organ at 10 mins by gamma counting analysis; type: ADME, organism-based; conditions: in vivo; how it was run: as §3
Brain [19] = assay: Biodistribution in ddY mouse brain at 13.2 to 20.6 kBq, iv measured at 10 mins by gamma counting analysis; type: ADME, organism-based; conditions: in vivo; how it was run: as §2
Blood [20] = assay: Biodistribution in ddY mouse blood at 13.2 to 20.6 kBq, iv measured at 10 mins by gamma counting analysis; type: ADME, organism-based; conditions: in vivo; how it was run: as §2
Liver [21] = assay: Biodistribution in ddY mouse liver at 13.2 to 20.6 kBq, iv measured at 30 mins by gamma counting analysis; type: ADME, organism-based; conditions: in vivo, 0.5 h; how it was run: as §2
Kidney [22] = assay: Biodistribution in ddY mouse kidney at 13.2 to 20.6 kBq, iv measured at 30 mins by gamma counting analysis; type: ADME, organism-based; conditions: in vivo, 0.5 h; how it was run: as §2
Intestine [23] = assay: Biodistribution in ddY mouse intestine at 13.2 to 20.6 kBq, iv measured at 30 mins by gamma counting analysis; type: ADME, organism-based; conditions: in vivo, 0.5 h; how it was run: as §2
Spleen [24] = assay: Biodistribution in ddY mouse spleen at 13.2 to 20.6 kBq, iv measured at 30 mins by gamma counting analysis; type: ADME, organism-based; conditions: in vivo, 0.5 h; how it was run: as §2
Pancreas [25] = assay: Biodistribution in ddY mouse pancreas at 13.2 to 20.6 kBq, iv measured at 30 mins by gamma counting analysis; type: ADME, organism-based; conditions: in vivo, 0.5 h; how it was run: as §2
Heart [26] = assay: Biodistribution in ddY mouse heart at 13.2 to 20.6 kBq, iv measured at 30 mins by gamma counting analysis; type: ADME, organism-based; conditions: in vivo, 0.5 h; how it was run: as §2
Lung [27] = assay: Biodistribution in ddY mouse lung at 13.2 to 20.6 kBq, iv measured at 30 mins by gamma counting analysis; type: ADME, organism-based; conditions: in vivo, 0.5 h; how it was run: as §2
Stomach [28] = assay: Biodistribution in ddY mouse stomach at 13.2 to 20.6 kBq, iv measured per organ at 30 mins by gamma counting analysis; type: ADME, organism-based; conditions: in vivo, 0.5 h; how it was run: as §3
Brain [29] = assay: Biodistribution in ddY mouse brain at 13.2 to 20.6 kBq, iv measured at 30 mins by gamma counting analysis; type: ADME, organism-based; conditions: in vivo, 0.5 h; how it was run: as §2
Blood [30] = assay: Biodistribution in ddY mouse blood at 13.2 to 20.6 kBq, iv measured at 30 mins by gamma counting analysis; type: ADME, organism-based; conditions: in vivo, 0.5 h; how it was run: as §2
Liver [31] = assay: Biodistribution in ddY mouse liver at 13.2 to 20.6 kBq, iv measured at 60 mins by gamma counting analysis; type: ADME, organism-based; conditions: in vivo, 1 h; how it was run: as §2
Kidney [32] = assay: Biodistribution in ddY mouse kidney at 13.2 to 20.6 kBq, iv measured at 60 mins by gamma counting analysis; type: ADME, organism-based; conditions: in vivo, 1 h; how it was run: as §2
[33] = 1-Octanol-PBS buffer partition coefficient, log P of the compound at 0.37 MBq after 2 mins by gamma counting analysis; type: physicochemical
Brain [34] = assay: Ratio of drug level in ddY mouse brain at 13.2 to 20.6 kBq, iv measured at 2 mins to drug level in ddY mouse brain at 13.2 to 20.6 kBq, iv measured at 60 mins; type: ADME, organism-based; conditions: in vivo
How it was run: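 Tail-vein injection of the 125I tracer (13.2–20.6 kBq, saline with ethanol) into male 5-week-old ddY mice. The ratio is brain uptake (%ID/g) at 2 min divided by brain uptake at 60 min, from groups of 5 animals.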

Brain [35] = assay: Biodistribution in ddY mouse brain at 13.2 to 20.6 kBq, iv measured at 2 mins by gamma counting analysis; type: ADME, organism-based; conditions: in vivo; how it was run: as §2
Stomach [36] = assay: Biodistribution in ddY mouse stomach at 13.2 to 20.6 kBq, iv measured per organ at 2 mins by gamma counting analysis; type: ADME, organism-based; conditions: in vivo; how it was run: as §3
Heart [37] = assay: Biodistribution in ddY mouse heart at 13.2 to 20.6 kBq, iv measured at 2 mins by gamma counting analysis; type: ADME, organism-based; conditions: in vivo; how it was run: as §2
Lung [38] = assay: Biodistribution in ddY mouse lung at 13.2 to 20.6 kBq, iv measured at 2 mins by gamma counting analysis; type: ADME, organism-based; conditions: in vivo; how it was run: as §2
Pancreas [39] = assay: Biodistribution in ddY mouse pancreas at 13.2 to 20.6 kBq, iv measured at 2 mins by gamma counting analysis; type: ADME, organism-based; conditions: in vivo; how it was run: as §2
Spleen [40] = assay: Biodistribution in ddY mouse spleen at 13.2 to 20.6 kBq, iv measured at 2 mins by gamma counting analysis; type: ADME, organism-based; conditions: in vivo; how it was run: as §2
Intestine [41] = assay: Biodistribution in ddY mouse intestine at 13.2 to 20.6 kBq, iv measured at 2 mins by gamma counting analysis; type: ADME, organism-based; conditions: in vivo; how it was run: as §2
Kidney [42] = assay: Biodistribution in ddY mouse kidney at 13.2 to 20.6 kBq, iv measured at 2 mins by gamma counting analysis; type: ADME, organism-based; conditions: in vivo; how it was run: as §2
Blood [43] = assay: Biodistribution in ddY mouse blood at 13.2 to 20.6 kBq, iv measured at 2 mins by gamma counting analysis; type: ADME, organism-based; conditions: in vivo; how it was run: as §2
Liver [44] = assay: Biodistribution in ddY mouse liver at 13.2 to 20.6 kBq, iv measured at 2 mins by gamma counting analysis; type: ADME, organism-based; conditions: in vivo; how it was run: as §2

- Selectivity ratio (Homo sapiens): 0.38
- pKd [1]: 6.05
- pKd [2]: 5.63
SMILES: Nc1ccc(/C=C/c2nc3ccc(I)cc3[nH]2)cc1

- Drug uptake (Intestine [3]): 30 % ID/g
- Drug uptake (Spleen [4]): 1.74 % ID/g
- Drug uptake (Pancreas [5]): 0.51 % ID/g
- Drug uptake (Heart [6]): 0.74 % ID/g
- Drug uptake (Lung [7]): 1.32 % ID/g
- Drug uptake (Stomach [8]): 2.97 %ID
- Drug uptake (Brain [9]): 0.14 % ID/g
- Drug uptake (Blood [10]): 1.37 % ID/g
- Drug uptake (Liver [11]): 23.2 % ID/g
- Drug uptake (Kidney [12]): 5.85 % ID/g
- Drug uptake (Intestine [13]): 11.5 % ID/g
- Drug uptake (Spleen [14]): 4.9 % ID/g
- Drug uptake (Pancreas [15]): 2.58 % ID/g
- Drug uptake (Heart [16]): 2.8 % ID/g
- Drug uptake (Lung [17]): 3.55 % ID/g
- Drug uptake (Stomach [18]): 4.88 %ID
- Drug uptake (Brain [19]): 1.42 % ID/g
- Drug uptake (Blood [20]): 2.76 % ID/g
- Drug uptake (Liver [21]): 16 % ID/g
- Drug uptake (Kidney [22]): 3.07 % ID/g
- Drug uptake (Intestine [23]): 28.4 % ID/g
- Drug uptake (Spleen [24]): 3.13 % ID/g
- Drug uptake (Pancreas [25]): 0.92 % ID/g
- Drug uptake (Heart [26]): 1.28 % ID/g
- Drug uptake (Lung [27]): 1.93 % ID/g
- Drug uptake (Stomach [28]): 4.65 %ID
- Drug uptake (Brain [29]): 0.36 % ID/g
- Drug uptake (Blood [30]): 2.19 % ID/g
- Drug uptake (Liver [31]): 11 % ID/g
- Drug uptake (Kidney [32]): 2.02 % ID/g
- logP at 2 min [33]: 2
- Ratio (Brain [34]): 29.4
- Drug uptake (Brain [35]): 4.11 % ID/g
- Drug uptake (Stomach [36]): 2.31 %ID
- Drug uptake (Heart [37]): 6.68 % ID/g
- Drug uptake (Lung [38]): 7.13 % ID/g
- Drug uptake (Pancreas [39]): 6.8 % ID/g
- Drug uptake (Spleen [40]): 5.19 % ID/g
- Drug uptake (Intestine [41]): 4.96 % ID/g
- Drug uptake (Kidney [42]): 11.2 % ID/g
- Drug uptake (Blood [43]): 3.65 % ID/g
- Drug uptake (Liver [44]): 19.9 % ID/g
SMILES: CNc1ccc(/C=C/c2nc3ccc([125I])cc3[nH]2)cc1
